Consider eleven molecules from ChEMBL document CHEMBL1145295, “Synthesis and biological evaluation of 5-arylamino-6-chloro-1H-indazole-4,7-diones as inhibitors of protein kinase B/Akt” (Bioorg Med Chem Lett, 2006).

What is called IC50 is the point on the concentration scale where inhibition reaches its midpoint.

Experiment [1] addresses RAC-alpha serine/threonine-protein kinase (Homo sapiens, UniProt P31749). Kind of experiment: Inhibition of Akt1 activity assessed as decrease in GSK3 phosphorylation. The format is functional. Put shortly:
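Akt1 enzyme (10 U/µL) preincubated 10 min at 37 °C with compound in DMSO in HEPES 20 mM, NaCl 14.3 mM, EDTA 1 mM, DTT 2 mM. Then 3 µL of 2 mM ATP and GSK3 fusion protein added, 30 min at 37 °C. Stopped at 70 °C for 5 min. Phospho-GSK3 detected by SDS-PAGE/Western or dot blot with anti-phospho (Ser21/9) antibody, ECL and densitometry.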

Experiment [2] can be described thus: Cytotoxicity against human KATO3 cells by MTT assay. The format is functional, cell-based. Put shortly: (§1)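 MTT colorimetric cytotoxicity assay following NCI protocols. Cells grown in DMEM with 10% heat-inactivated FBS at 37 °C, 5% CO₂.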
On the technique in general: Tetrazolium dyes change colour on reduction, which living cells bring about.

Another experiment relates to HepG2. As to the kind of experiment: Cytotoxicity against human HepG2 cells by MTT assay. The format is functional, cell-based. Put shortly:
as §1

In experiment [3] the test system is PC-3. As to the kind of experiment: Cytotoxicity against human PC3 cells by MTT assay. It counts as functional, cell-based. Put shortly:
as §1

The target of experiment [4] is T1, Serine/threonine-protein kinase AKT (Homo sapiens) (UniProt P31751+Q9Y243+P31749). As to the kind of experiment: Inhibition of GSK3-alpha phosphorylation in PC3 cells at 10 uM upto 5 hrs. The format is functional, cell-based. To be noted: PC-3, TDE = time-dependent effect. Put shortly: (§2)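 PC-3 cells (2×10⁶) cultured one day in DMEM/10% FBS, then exposed to 10 µM compound for up to 5 h. Lysates (70 µg) resolved on 12% gel. Western blot with anti-phospho-GSK3α/β (Ser21/9), anti-phospho-Akt (Ser473), anti-Akt and anti-GSK3β antibodies, ECL and densitometry. Values are relative to DMSO treatment.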
T1 sequence (P31749 whole entry, looked up): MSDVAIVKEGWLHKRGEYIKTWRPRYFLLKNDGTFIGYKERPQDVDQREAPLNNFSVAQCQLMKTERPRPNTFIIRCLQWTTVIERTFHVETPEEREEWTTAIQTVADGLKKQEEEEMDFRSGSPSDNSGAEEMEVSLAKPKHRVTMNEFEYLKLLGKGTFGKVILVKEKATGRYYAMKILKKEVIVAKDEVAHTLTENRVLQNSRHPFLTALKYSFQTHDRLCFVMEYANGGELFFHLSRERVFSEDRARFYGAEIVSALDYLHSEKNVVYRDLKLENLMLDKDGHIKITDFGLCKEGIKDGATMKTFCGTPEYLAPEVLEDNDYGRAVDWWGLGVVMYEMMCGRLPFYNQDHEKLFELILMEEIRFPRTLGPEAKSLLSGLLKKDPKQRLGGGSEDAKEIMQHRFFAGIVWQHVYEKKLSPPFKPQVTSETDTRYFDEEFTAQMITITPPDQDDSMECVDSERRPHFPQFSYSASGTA
T1 sequence (P31751 whole entry, looked up): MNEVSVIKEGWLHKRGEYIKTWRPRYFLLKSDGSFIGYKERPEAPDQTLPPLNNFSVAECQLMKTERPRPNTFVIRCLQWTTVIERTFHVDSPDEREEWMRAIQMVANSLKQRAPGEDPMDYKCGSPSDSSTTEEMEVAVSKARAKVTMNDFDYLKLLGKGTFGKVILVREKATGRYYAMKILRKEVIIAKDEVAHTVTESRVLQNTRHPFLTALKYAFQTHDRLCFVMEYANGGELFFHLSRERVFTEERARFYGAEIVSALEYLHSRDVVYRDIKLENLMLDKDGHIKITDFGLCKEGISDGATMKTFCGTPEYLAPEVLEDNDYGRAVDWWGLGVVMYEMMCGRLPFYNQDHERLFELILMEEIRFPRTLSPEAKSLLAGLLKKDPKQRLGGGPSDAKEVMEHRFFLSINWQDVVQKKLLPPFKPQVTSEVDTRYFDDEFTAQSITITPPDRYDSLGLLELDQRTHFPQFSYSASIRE
T1 sequence (Q9Y243 whole entry, looked up): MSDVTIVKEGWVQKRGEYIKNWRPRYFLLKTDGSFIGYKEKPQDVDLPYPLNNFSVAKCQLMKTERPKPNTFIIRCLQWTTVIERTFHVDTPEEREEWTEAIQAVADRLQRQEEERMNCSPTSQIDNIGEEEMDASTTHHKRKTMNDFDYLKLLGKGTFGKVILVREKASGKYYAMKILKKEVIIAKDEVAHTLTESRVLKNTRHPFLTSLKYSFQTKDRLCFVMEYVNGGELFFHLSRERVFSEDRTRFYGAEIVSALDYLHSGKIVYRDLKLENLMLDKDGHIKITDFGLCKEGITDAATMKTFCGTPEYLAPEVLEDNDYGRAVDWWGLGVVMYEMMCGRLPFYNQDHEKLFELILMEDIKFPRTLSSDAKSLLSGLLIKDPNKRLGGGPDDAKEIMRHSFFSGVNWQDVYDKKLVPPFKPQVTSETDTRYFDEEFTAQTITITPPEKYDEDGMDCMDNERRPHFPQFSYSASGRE

Experiment [5] deals with T1, Serine/threonine-protein kinase AKT (Homo sapiens). Kind of experiment: Inhibition of GSK3-beta phosphorylation in PC3 cells at 10 uM upto 5 hrs. It counts as functional, cell-based. The settings on record: PC-3, TDE = time-dependent effect. In outline: as §2
The test system of experiment [6] is PC-3. As to the kind of experiment: Inhibition of Akt1 phosphorylation in PC3 cells at 10 uM upto 5 hrs. The format is functional, cell-based. To be noted: Homo sapiens. In outline:
as §2

The subject of experiment [7] is PC-3. As to the kind of experiment: Antitumor activity against human PC3 cell xenografted in nude mouse at 5 mg/kg/day after 16 days. It counts as functional. In outline:
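Male nude mice, 4 weeks old, inoculated sc in the flank with PC-3 cells (10⁶ cells/site). At 200 mm³ tumors, randomized into groups (n = 6). Dosed iv daily for 16 days in cremophor vehicle (ethanol 7%, cremophor 7%, water). Tumors measured twice weekly by caliper, volume = length·width²/2. Inhibition is relative to vehicle at day 16.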
A general note: Xenograft models place foreign cells or tissue in a host animal.

Activity calls are given as the source filed them. The calls are words filed in the database; no cut-off is given here. Bounds are passed on as bounds.

Sequence of RAC-alpha serine/threonine-protein kinase (P31749 whole entry, the tested form may be a part): as the sequence (P31749 whole entry, looked up) above

In the case of `Cc1cc(C)cc(SC2=C(Cl)C(=O)c3[nH]ncc3C2=O)c1`, the IC50 is greater than 50 µM in experiment [1], greater than 100 µM in experiment [2] and greater than 100 µM with HepG2.

`Nc1ccc(N)c2[nH]ncc12`: the IC50 is greater than 50 µM in experiment [1], greater than 100 µM in experiment [2] and greater than 100 µM with HepG2.

For `O=C1C(Sc2ccc(Cl)c(Cl)c2)=C(Cl)C(=O)c2[nH]ncc21`, the 50% inhibitory concentration (IC50) is 12.3 µM in experiment [1], greater than 100 µM in experiment [2] and 88.7 µM in the experiment on HepG2.

With `O=C1C(Nc2cccc(Br)c2)=C(Cl)C(=O)c2[nH]ncc21`, the IC50 in experiment [1] is 13.9 µM; in experiment [2], 8.9 µM; with HepG2 it was 6.1 µM.

Consider `O=C1C(Nc2ccccc2F)=C(Cl)C(=O)c2[nH]ncc21`, for which the IC50 worked out at 15.8 µM in experiment [1], 20.2 µM in experiment [2] and 15.8 µM in the experiment on HepG2.

As to `O=C1C(Nc2ccc(C(F)(F)F)cc2)=C(Cl)C(=O)c2[nH]ncc21`, the half-inhibitory concentration (IC50) was determined as 12.4 µM in experiment [1], 13.8 µM in experiment [2], 9.2 µM with HepG2 and 13.7 µM in the experiment on PC-3 [3]. Further, the inhibition entry in experiment [4] and in experiment [5] was “tde” each time. In the experiment on PC-3 [6], the result was Active. In the experiment with PC-3 [7], this molecule registered an Activity of 27.1%.

As to `O=C1C(Nc2ccc(F)cc2F)=C(Cl)C(=O)c2[nH]ncc21`, the results for the half-inhibitory concentration (IC50) (in experiment [1]; in experiment [2]; with HepG2) were 16 µM, 9.9 µM and 2 µM, respectively.

On to `O=C1C(Nc2ccc(F)cc2)=C(Cl)C(=O)c2[nH]ncc21`, for which the IC50 is greater than 50 µM in experiment [1], 61.4 µM in experiment [2] and 37.2 µM in the experiment with HepG2.

In the case of `O=C1C(Nc2cc(F)cc(F)c2)=C(Cl)C(=O)c2[nH]ncc21`, the concentration for half-maximal inhibition (IC50) in experiment [1] was greater than 50 µM; in experiment [2], 75.8 µM; in the experiment on HepG2, 37.6 µM.

For the molecule `CCOc1ccc(NC2=C(Cl)C(=O)c3[nH]ncc3C2=O)cc1`, the IC50 came out at 4.9 µM in experiment [1], 9.7 µM in experiment [2] and 11.2 µM in the experiment with HepG2.

`O=C1C(Nc2cccc(F)c2)=C(Cl)C(=O)c2[nH]ncc21`: the half-maximal inhibitory concentration (IC50) was determined as 11.8 µM in experiment [1], 3.9 µM in experiment [2], 8.9 µM in the experiment with HepG2 and 6.3 µM with PC-3 [3]. The inhibition result in experiment [4] and in experiment [5] was “tde” throughout. The outcome with PC-3 [6] was Active.
